Source: ChEMBL document CHEMBL1123771, “Synthesis and structure-activity relationships of potent new angiotensin converting enzyme inhibitors containing saturated bicyclic amino acids” (J Med Chem, 1987)

Assays:
[1] = biological target: T1, Angiotensin-converting enzyme (Rattus norvegicus, UniProt P47820); test: Inhibition of rat Angiotensin I converting enzyme (ACE), using Hip-Gly-Gly as synthetic substrate.
T1 sequence (P47820 whole entry): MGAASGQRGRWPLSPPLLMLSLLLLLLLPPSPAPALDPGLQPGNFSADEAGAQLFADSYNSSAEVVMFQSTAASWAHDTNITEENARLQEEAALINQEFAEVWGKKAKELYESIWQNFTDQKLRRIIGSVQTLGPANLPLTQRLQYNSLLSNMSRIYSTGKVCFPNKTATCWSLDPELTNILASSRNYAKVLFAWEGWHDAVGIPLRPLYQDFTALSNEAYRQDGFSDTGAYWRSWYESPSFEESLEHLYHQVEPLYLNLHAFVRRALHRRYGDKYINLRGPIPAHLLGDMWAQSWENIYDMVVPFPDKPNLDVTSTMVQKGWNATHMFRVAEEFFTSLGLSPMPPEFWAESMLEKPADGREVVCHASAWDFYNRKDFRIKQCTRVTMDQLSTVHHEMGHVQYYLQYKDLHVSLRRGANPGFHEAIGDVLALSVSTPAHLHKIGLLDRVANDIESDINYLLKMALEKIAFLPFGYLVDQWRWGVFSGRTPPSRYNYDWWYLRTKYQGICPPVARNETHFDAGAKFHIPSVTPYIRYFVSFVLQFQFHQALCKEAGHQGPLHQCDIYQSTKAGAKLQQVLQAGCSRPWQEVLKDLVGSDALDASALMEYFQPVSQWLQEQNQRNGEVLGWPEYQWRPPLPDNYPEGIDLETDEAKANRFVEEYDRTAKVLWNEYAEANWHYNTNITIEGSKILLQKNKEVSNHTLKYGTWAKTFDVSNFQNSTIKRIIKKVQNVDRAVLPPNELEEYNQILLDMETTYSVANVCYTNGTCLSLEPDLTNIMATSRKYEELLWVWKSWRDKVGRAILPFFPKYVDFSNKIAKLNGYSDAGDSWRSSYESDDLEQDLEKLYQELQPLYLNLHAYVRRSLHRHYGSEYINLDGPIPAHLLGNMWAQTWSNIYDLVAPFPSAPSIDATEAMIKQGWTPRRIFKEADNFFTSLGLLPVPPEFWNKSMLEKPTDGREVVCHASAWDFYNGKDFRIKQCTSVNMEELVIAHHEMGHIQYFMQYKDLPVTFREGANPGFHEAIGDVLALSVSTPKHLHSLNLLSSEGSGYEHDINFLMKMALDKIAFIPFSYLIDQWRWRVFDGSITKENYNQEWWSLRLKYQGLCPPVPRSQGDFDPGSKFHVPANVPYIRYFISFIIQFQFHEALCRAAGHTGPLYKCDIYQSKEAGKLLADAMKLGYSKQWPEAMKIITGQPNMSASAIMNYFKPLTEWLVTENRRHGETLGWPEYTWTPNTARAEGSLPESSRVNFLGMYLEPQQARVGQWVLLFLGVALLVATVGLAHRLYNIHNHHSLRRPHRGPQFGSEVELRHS
Method in brief: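 Radioassay of converting-enzyme activity with Hip-Gly-Gly as substrate; compounds dissolved at 2–5 mg/mL in Me2SO, then diluted to test concentrations in pH 8 buffer (0.05 M Hepes, 0.1 M NaCl, 0.6 M Na2SO4).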

Rattus norvegicus [2] = test: Maximum change in mean aortic blood pressure in conscious renal 2-kidney/1-clip goldblatt hypertensive rat at a dose 30 mg/kg administered orally at 8h; 3 animals tested; format: functional, Artery; conditions: route oral
Method in brief: (§1)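 Male Sprague–Dawley rats made hypertensive at 4 weeks old by silver clip (0.2-mm gap) on left renal artery, contralateral kidney intact; 4–8 weeks development, cannulated (280–320 g), only mean aortic pressure >160 mmHg used. Oral dosing; 1-min running-average aortic pressure and heart rate logged every 30 min; maximum change from base line, mean ± SEM.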

Rattus norvegicus [3] = test: Mean aortic base line blood pressure in conscious renal 2-kidney/1-clip goldblatt hypertensive rat at a dose 30 mg/kg administered orally; format: functional, Artery; conditions: route oral
Rattus norvegicus [4] = test: Maximum change in mean aortic blood pressure in conscious renal 2-kidney/1-clip goldblatt hypertensive rat at a dose 30 mg/kg administered orally at 6 h; 3 animals tested; format: functional, Artery; conditions: route oral; method in brief: as §1
Rattus norvegicus [5] = test: Maximum change in mean aortic blood pressure in conscious renal 2-kidney/1-clip goldblatt hypertensive rat at a dose 30 mg/kg administered orally at 5h; 4 animals tested; format: functional, Artery; conditions: route oral
Method in brief: (§2)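 Male Sprague–Dawley rats, 4 weeks old, given a silver clip (0.2-mm gap) on the left renal artery with the other kidney intact. Hypertension developed over 4–8 weeks, then rats (280–320 g) were aortic-cannulated; only those with mean pressure >160 mmHg were used. Oral dosing. One-minute running averages were logged every 30 min. Results are mean ± 1 SEM, from 3–5 rats.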

Rattus norvegicus [6] = test: Maximum change in mean aortic blood pressure in conscious renal 2-kidney/1-clip goldblatt hypertensive rat at a dose 30 mg/kg administered orally at 8h; 4 animals tested; format: functional, Artery; conditions: route oral; method in brief: as §2
Rattus norvegicus [7] = test: Maximum change in mean aortic blood pressure in conscious renal 2-kidney/1-clip goldblatt hypertensive rat at a dose 30 mg/kg administered orally at 6 h; 4 animals tested; format: functional, Artery; conditions: route oral

| SMILES | IC50 [1] | Mean aortic blood pressure (Rattus norvegicus [3]) | other results |
| --- | --- | --- | --- |
| O=C(O)[C@@H]1CCCN1C(=O)CCS | 820 nM | – | – |
| CC(CS)C(=O)N1C(=O)CCC1C(=O)O (stereo not drawn) | 9.3 nM | 185 mmHg | Mean aortic blood pressure (Rattus norvegicus [2]): -48 mmHg |
| CC(=O)SCC(C)C(=O)N1C(=O)C2CCCCC2C1C(=O)O (stereo not drawn) | 300 nM | – | – |
| C1CCC(NC2CCCCC2)CC1.CC(CS)C(=O)N1C(=O)C2CCCCC2C1C(=O)O (stereo not drawn) | – | 192 mmHg | Mean aortic blood pressure (Rattus norvegicus [2]): -100 mmHg |
| C1CCC(NC2CCCCC2)CC1.O=C(O)C1C2CCCCC2C(=O)N1C(=O)CCS (stereo not drawn) | – | 205 mmHg | Mean aortic blood pressure (Rattus norvegicus [2]): -57 mmHg |
| C1CCC(NC2CCCCC2)CC1.O=C(O)C1C2CCCCC2CN1C(=O)CCS (stereo not drawn) | – | 184 mmHg | Mean aortic blood pressure (Rattus norvegicus [4]): -76 mmHg |
| O=C(O)C1Cc2ccccc2N1C(=O)CCS (stereo not drawn) | 140 nM | – | – |
| O=C(O)[C@@H]1CCC(=O)N1C(=O)CCS | 960 nM | – | – |
| C[C@H](N[C@@H](CCc1ccccc1)C(=O)O)C(=O)N1[C@H](C(=O)O)C[C@@H]2CCCC[C@@H]21 | – | 198 mmHg | Mean aortic blood pressure (Rattus norvegicus [5]): -104 mmHg |
| O=C(NC(Cc1ccccc1)C(=O)CCC(=O)N1C(C(=O)O)CC2CCCCC21)c1ccccc1 (stereo not drawn) | 11 nM | 169 mmHg | Mean aortic blood pressure (Rattus norvegicus [6]): -27 mmHg |
| CCOC(=O)C(CCc1ccccc1)N1C(=O)C2CC3CCCCC3N2C(=O)C1C (stereo not drawn) | > 100000 nM | – | – |
| O=C1SCCC(=O)N2C1CC1CCCCC12 (stereo not drawn) | 7 nM | – | – |
| CC(CSC(=O)c1ccccc1)C(=O)N1[C@H](C(=O)O)C[C@@H]2CCCC[C@@H]21 (stereo partly drawn) | 540 nM | – | – |
| CC(CS)C(=O)N1CC2CCCCC2C1C(=O)O (stereo not drawn) | – | 152 mmHg | Mean aortic blood pressure (Rattus norvegicus [7]): -50 mmHg |
